Assay outcomes as filed in PubChem.
The list is not random: actives were taken first. Their share in the collection is about 3.7%.
hERG rescue – compounds protecting human hERG from proarrhythmic drug block; activation (rescue from dofetilide block), less the hit threshold, % at 10 µM; Q12809; CHO-hERG, FluxOR thallium flux, dofetilide IC70 present; 310,000 tested, 0.51% active;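 active means activation above the mean of controls blocked by dofetilide plus 5 SD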;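 further: thallium influx through hERG after potassium depolarization seen as dye fluorescence rise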
KCNQ1 inh – blocks the human KCNQ1 potassium channel; P51787; CHO-K1 KCNQ1, FluxOR thallium flux fluorescence; active compounds read high; B-score at 10 µM; 310,000 tested, 1.3% active;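 active means compounds whose thallium flux B-score, printed positive for inhibition, exceeds three library SD while starting fluorescence stays within three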;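 further: channel opened by potassium depolarization with thallium stimulus after 20 min compound exposure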
Kir21 block – blocks the mouse Kir2.1 inward-rectifier potassium channel; P35561; HEK293-Kir2.1, FluxOR thallium flux fluorescence; active compounds read low; B-score at 10 µM; 310,000 tested, 0.85% active; AID 1672;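 active means fluorescence ratio B-score at or below minus 3 SD of library scores, with starting-brightness B-score within 2 SD, cut at about -4.2 in these data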;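 further: channel flux triggered by added potassium and thallium sulfate stimulus; B-score of peak minus minimum fluorescence over baseline after thallium stimulus; more negative B-score means stronger Kir2.1 block with less thallium influx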
KCNK3 inh – human KCNK3 channel inhibition, primary screen; O14649; B-score at 10 µM; 340,000 tested, 0.84% active; CHO-KCNK3 thallium flux, FluxOR fluorescence; active compounds read low;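 active means B-score under library mean minus 4 SD, starting fluorescence ratio at most library mean plus 5 SD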;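 further: more negative B-score means stronger inhibition of thallium flux through KCNK3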
KCNK9 block – human KCNK9 channel inhibition | HEK293 KCNK9, FluxOR thallium flux fluorescence; active compounds read low | B-score at 10 µM | Q9NPC2 | 310,000 tested, 1.2% active;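 active means ratio B-score over 3 SD below the library mean, with starting fluorescence within 5 SD of its mean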;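 further: negative B-score means less thallium flux so channel inhibition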
Target sequence (Q9NPC2 whole entry, looked up): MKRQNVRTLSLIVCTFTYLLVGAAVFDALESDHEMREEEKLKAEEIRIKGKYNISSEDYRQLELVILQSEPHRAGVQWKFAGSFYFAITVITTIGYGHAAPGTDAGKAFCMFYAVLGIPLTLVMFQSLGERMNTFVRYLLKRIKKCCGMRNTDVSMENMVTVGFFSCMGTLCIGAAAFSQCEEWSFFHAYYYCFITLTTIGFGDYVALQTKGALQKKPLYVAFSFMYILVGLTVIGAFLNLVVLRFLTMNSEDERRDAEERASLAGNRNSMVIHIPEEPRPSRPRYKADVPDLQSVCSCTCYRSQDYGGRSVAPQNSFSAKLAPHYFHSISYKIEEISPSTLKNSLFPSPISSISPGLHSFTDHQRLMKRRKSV
KCNQ1 pot – potentiates or activates the human KCNQ1 potassium channel. CHO-K1 KCNQ1, thallium flux FluxOR fluorescence; active compounds read high. B-score at 10 µM. 310,000 tested, 0.35% active. AID 2648;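 active means fluorescence ratio B-score, a plate-corrected score, at least three library SD, with initial intensity B-score within 5 SD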
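Test system: CHO-K1 cells stably expressing KCNQ1 / Medium: assay buffer / Also added: depolarizing K+/Tl+ stimulus, K2SO4 and Tl2SO4 each 12.5 mM in 5x stock / Incubation: 90 min dye loading and 20 min compound exposure, both at room temperature / Signal: thallium influx via FluxOR fluorescence, kinetic imaging / Evaluation: B score of baseline-normalized fluorescence ratio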
Active calls of the source: *.

How did O=C(CN1CCOCC1)Nc1ccccc1Sc1ccc(Cl)cc1 do in these assays?
hERG rescue: -12; KCNQ1 inh: inactive; Kir21 block: -5.2*; KCNK3 inh: inactive; KCNK9 block: inactive; KCNQ1 pot: inactive

How did Cc1ccc(Oc2ccc(NC(=O)Cn3ccsc3=N)cc2)cc1 do in these assays?
hERG rescue: -16; KCNQ1 inh: inactive; Kir21 block: -4.5*; KCNK3 inh: inactive; KCNK9 block: inactive; KCNQ1 pot: 22*

What do the screens show for `CCC(C)c1ccccc1NC(=S)NC(=O)c1ccco1` (centres undefined)?
hERG rescue: 32*; KCNQ1 inh: inactive; Kir21 block: -1.2; KCNK3 inh: inactive; KCNK9 block: inactive; KCNQ1 pot: 29*

Results for CN(C)CCCN(C(=O)c1ccc(Br)s1)c1nc2cc3c(cc2s1)OCCO3 ?
hERG rescue: -19; KCNQ1 inh: inactive; Kir21 block: -7.8*; KCNK3 inh: inactive; KCNK9 block: inactive; KCNQ1 pot: inactive

How did N#C/C(=C\c1ccccc1[N+](=O)[O-])C(=O)NCc1ccccc1 do in these assays?
hERG rescue: -15; KCNQ1 inh: 6*; Kir21 block: -1.1; KCNK3 inh: inactive; KCNK9 block: inactive; KCNQ1 pot: inactive

Results for Cc1ccc(-c2nc3ncccc3o2)cc1NC(=O)COc1ccccc1 ?
hERG rescue: -3; KCNQ1 inh: inactive; Kir21 block: 0.37; KCNK3 inh: inactive; KCNK9 block: inactive; KCNQ1 pot: inactive

Results for CCOC(=O)N1CCN(Cc2nc(C3CC3)no2)CC1 ?
hERG rescue: -8; KCNQ1 inh: inactive; Kir21 block: 1.7; KCNK3 inh: inactive; KCNK9 block: inactive; KCNQ1 pot: inactive

How did N#Cc1ccc(CN2CCN(CC(=O)NCCc3ccc(Cl)cc3Cl)CC2)cc1 do in these assays?
hERG rescue: -13; KCNQ1 inh: inactive; Kir21 block: -0.32; KCNK3 inh: inactive; KCNK9 block: inactive; KCNQ1 pot: inactive

Results for O=C1C2C3C=CC(C4CC34)C2C(=O)N1/N=C/c1ccc(-c2ccc(F)cc2[N+](=O)[O-])o1 (centres undefined) ?
hERG rescue: 8.1*; KCNQ1 inh: inactive; Kir21 block: -0.71; KCNK3 inh: inactive; KCNK9 block: inactive; KCNQ1 pot: inactive

Results for COc1ccc(/C=N/n2c(C)cc(C)c(C(N)=O)c2=O)cc1 ?
hERG rescue: 6.5*; KCNQ1 inh: inactive; Kir21 block: 1.9; KCNK3 inh: inactive; KCNK9 block: inactive; KCNQ1 pot: inactive

Results for NNc1nc(C(F)(F)F)nc2ccccc12 ?
hERG rescue: -4; KCNQ1 inh: inactive; Kir21 block: -0.02; KCNK3 inh: inactive; KCNK9 block: inactive; KCNQ1 pot: inactive

Results for CCc1ccc(/C=C2\Oc3c(ccc(O)c3CN3CCN(CCO)CC3)C2=O)cc1 ?
hERG rescue: -29; KCNQ1 inh: 11*; Kir21 block: -5.4; KCNK3 inh: inactive; KCNK9 block: inactive; KCNQ1 pot: inactive

What do the screens show for `COc1ccc(-c2ccc(N)cn2)cn1`?
KCNK3 inh: inactive

What do the screens show for `CCOc1cccc(CNc2nnnn2C)c1`?
hERG rescue: -15; KCNQ1 inh: inactive; Kir21 block: 0.18; KCNK3 inh: inactive; KCNK9 block: inactive; KCNQ1 pot: inactive

What do the screens show for `COCc1cc(C)nc(SCC(=O)Nc2ccc(N3CCOCC3)cc2)c1C#N`?
hERG rescue: -8; KCNQ1 inh: inactive; Kir21 block: 1.1; KCNK3 inh: inactive; KCNK9 block: inactive; KCNQ1 pot: inactive

How did CCCCN1CCC(=O)C(C(=O)OCC)=C1C(=O)OCC do in these assays?
KCNK3 inh: inactive

Results for O=C(CN1CCCCC1)Nc1ccccc1 ?
hERG rescue: -10; KCNQ1 inh: inactive; Kir21 block: 0.03; KCNK3 inh: inactive; KCNK9 block: inactive; KCNQ1 pot: inactive

How did Cc1ccc(S(=O)(=O)N2CCN(CN3C(=O)CC4(CCCC4)C3=O)CC2)cc1 do in these assays?
KCNK3 inh: inactive

How did CC1(C)CC(c2nc(-c3ccc([N+](=O)[O-])cc3)cs2)CCO1 (centres undefined) do in these assays?
hERG rescue: -22; KCNQ1 inh: 7*; Kir21 block: -1.2; KCNK3 inh: inactive; KCNK9 block: inactive; KCNQ1 pot: inactive

How did Cc1ccc(-c2csc3nc[nH]c(=S)c23)cc1C do in these assays?
hERG rescue: 56*; KCNQ1 inh: inactive; Kir21 block: 0.15; KCNK3 inh: inactive; KCNK9 block: inactive; KCNQ1 pot: 24*

How did Cn1c2ccccc2c(=O)c2ccc(C#Cc3ccc(N)cc3)cc21 do in these assays?
hERG rescue: -17; KCNQ1 inh: inactive; Kir21 block: 0.21; KCNK3 inh: inactive; KCNK9 block: -7.3*; KCNQ1 pot: inactive

Results for O=C1/C(=C\c2cc(Br)cc(Br)c2O)SC(=S)N1Cc1ccccc1 ?
hERG rescue: -8; KCNQ1 inh: inactive; Kir21 block: -0.43; KCNK3 inh: inactive; KCNK9 block: inactive; KCNQ1 pot: inactive

How did CC(Oc1cccc(Cl)c1)C(=O)Nc1cc(S(=O)(=O)N2CCOCC2)ccc1N1CCCCC1 (centres undefined) do in these assays?
hERG rescue: -15; KCNQ1 inh: 7*; Kir21 block: 2.4; KCNK3 inh: inactive; KCNK9 block: inactive; KCNQ1 pot: inactive

How did Cc1ccc(-c2cc(-c3ccc(F)cc3)n[nH]2)c(O)c1 do in these assays?
hERG rescue: -3; KCNQ1 inh: 6*; Kir21 block: -0.87; KCNK3 inh: inactive; KCNK9 block: inactive; KCNQ1 pot: inactive

How did CCOC(=O)C(=O)Cc1cccnn1 do in these assays?
KCNK3 inh: inactive

How did O=C(NC(c1ccc(Cl)cc1)c1c(O)ccc2ccccc12)c1ccccc1 (centres undefined) do in these assays?
KCNK3 inh: inactive

Results for CC(=O)c1ccc(N2CCN(C(=O)/C=C/c3ccc(S(=O)(=O)NCc4ccco4)cc3)CC2)cc1 ?
hERG rescue: 4.9*; KCNQ1 inh: inactive; Kir21 block: 0.05; KCNK3 inh: inactive; KCNK9 block: inactive; KCNQ1 pot: inactive
